Assay results as given in article PMC9257745 (Molecular Pharmaceutics, 2022).
Bridge positions count the residues as written; N and C are the ends.

Columns and labels:
human SA (HSA) = human SA (HSA) (Homo sapiens, UniProt P02768); assay: FACS binding specificity of peptide-displayed yeast cells, human albumin; settings: biotinylated SA, streptavidin-APC, flow cytometer
Procedure, shortened: (§1)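 Yeast grown in SDCAA at 30 °C for 16 h, then in SG/RCAA at 20 °C for 24 h to display the peptide. Cells labelled 1 h with mouse anti-FLAG and biotinylated albumin, washed in PBST, then stained 1 h with Alexa-488 goat anti-mouse IgG (display) and streptavidin-APC (albumin binding). Fluorescence read by flow cytometry.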

[1] = molecular target: albumin of cynomolgus monkey (Macaca fascicularis, UniProt A2V9Z4); type: binding; settings: yeast-displayed peptide, biotinylated SA, streptavidin-APC, flow cytometer
Sequence of albumin of cynomolgus monkey (A2V9Z4 25-608): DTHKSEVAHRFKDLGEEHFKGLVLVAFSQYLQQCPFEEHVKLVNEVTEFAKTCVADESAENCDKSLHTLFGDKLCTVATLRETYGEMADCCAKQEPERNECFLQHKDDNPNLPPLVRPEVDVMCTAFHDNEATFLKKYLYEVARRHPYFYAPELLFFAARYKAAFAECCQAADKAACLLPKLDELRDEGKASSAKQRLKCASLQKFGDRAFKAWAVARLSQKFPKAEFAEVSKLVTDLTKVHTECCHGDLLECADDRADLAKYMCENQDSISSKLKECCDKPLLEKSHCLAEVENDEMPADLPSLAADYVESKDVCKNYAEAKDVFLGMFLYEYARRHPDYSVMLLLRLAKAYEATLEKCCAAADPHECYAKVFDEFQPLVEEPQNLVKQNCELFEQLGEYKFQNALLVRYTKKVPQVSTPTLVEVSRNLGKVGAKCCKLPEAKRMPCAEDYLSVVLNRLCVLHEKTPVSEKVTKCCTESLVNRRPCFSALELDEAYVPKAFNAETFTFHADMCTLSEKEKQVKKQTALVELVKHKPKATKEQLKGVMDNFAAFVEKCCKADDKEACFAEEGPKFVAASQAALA
Procedure, shortened: as §1

mouse SA (MSA) = mouse SA (MSA) (Mus musculus, UniProt P07724); assay: FACS binding specificity of peptide-displayed yeast cells, mouse albumin; settings: biotinylated SA, streptavidin-APC, flow cytometer
Sequence of mouse SA (MSA) (P07724 25-608): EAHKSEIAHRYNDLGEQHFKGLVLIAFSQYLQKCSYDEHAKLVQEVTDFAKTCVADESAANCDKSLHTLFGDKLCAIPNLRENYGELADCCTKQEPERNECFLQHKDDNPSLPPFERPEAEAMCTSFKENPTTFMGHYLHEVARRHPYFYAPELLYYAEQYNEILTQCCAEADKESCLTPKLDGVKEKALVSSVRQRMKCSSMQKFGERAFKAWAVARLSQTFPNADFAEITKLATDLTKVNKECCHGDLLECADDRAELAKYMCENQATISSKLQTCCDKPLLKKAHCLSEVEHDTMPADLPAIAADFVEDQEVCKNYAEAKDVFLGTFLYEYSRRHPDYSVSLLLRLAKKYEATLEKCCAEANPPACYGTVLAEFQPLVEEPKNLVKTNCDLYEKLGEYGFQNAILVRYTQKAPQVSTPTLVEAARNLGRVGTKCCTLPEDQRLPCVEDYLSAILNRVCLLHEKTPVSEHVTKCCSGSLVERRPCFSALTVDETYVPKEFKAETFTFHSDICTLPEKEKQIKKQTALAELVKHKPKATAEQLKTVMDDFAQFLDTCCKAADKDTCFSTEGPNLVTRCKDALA
Procedure, shortened: as §1

albumin of rat = albumin of rat (Rattus norvegicus, UniProt P02770); assay: FACS binding specificity of peptide-displayed yeast cells, rat albumin; settings: biotinylated SA, streptavidin-APC, flow cytometer
Sequence of albumin of rat (P02770 25-608): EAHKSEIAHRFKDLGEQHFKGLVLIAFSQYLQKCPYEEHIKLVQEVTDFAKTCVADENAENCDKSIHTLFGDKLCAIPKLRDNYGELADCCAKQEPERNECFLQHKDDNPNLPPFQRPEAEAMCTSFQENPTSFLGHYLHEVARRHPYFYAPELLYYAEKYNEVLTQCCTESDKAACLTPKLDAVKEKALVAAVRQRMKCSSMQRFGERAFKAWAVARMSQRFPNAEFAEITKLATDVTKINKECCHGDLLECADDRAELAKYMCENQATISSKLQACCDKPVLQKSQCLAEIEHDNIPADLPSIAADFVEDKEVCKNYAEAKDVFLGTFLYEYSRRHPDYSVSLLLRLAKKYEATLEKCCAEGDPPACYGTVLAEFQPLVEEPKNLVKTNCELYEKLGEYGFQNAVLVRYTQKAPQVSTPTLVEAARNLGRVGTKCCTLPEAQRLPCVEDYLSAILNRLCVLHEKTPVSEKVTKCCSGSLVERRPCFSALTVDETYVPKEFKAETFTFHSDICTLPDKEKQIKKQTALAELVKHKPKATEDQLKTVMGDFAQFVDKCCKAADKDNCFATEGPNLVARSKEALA
Procedure, shortened: as §1

trypsin = assay: Tryptic digestion assay; type: in vitro ADME; settings: pH 8
Procedure, shortened: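 Peptide at 150 μM incubated with trypsin (substrate:enzyme 5000:1) at 37 °C in 100 mM Tris–HCl, pH 8.0. Aliquots taken at intervals and quenched with 1 M HCl. Remaining peptide measured by RP-HPLC and plotted as natural log against time, n = 3.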

fatty acid-free HSA = fatty acid-free HSA (Homo sapiens, UniProt P02768); assay: SPR binding to immobilized HSA; settings: fatty acid-free HSA immobilized on CM5 sensor chip
healthy ddy mice = assay: Hypoglycemic effect, blood glucose after subcutaneous administration to mice; type: in vivo, mouse; settings: 38 μg/kg insulin, 16 h-fasted healthy male ddy mice, mean ± S.E of 4–7 experiments

## Ac-CAAELAALEAELAALEGVNFGVVLFRGELAALKAKLAALKAYC-NH2 (disulfide 1-43; N-terminus assumed) [AY-VE]
Human SA (HSA)
  Binding of yeast clone to albumin of human (FACS): affinity
[1]
  Binding of yeast clone to albumin of cynomolgus monkey (FACS): no affinity
Mouse SA (MSA)
  Binding of yeast clone to albumin of mouse (FACS): affinity
Albumin of rat
  Binding of yeast clone to albumin of rat (FACS): no affinity
trypsin
  half-life at 150 μM: 190 ± 10 min
Fatty acid-free HSA
  Kd: 65 ± 39 nM

## Ac-ELAALEAELAALEGVNFGVVLFRGELAALKAKLAALKAY-NH2 (N-terminus assumed) [AY-VE-dS]
trypsin
  half-life at 150 μM: 56 ± 1 min

## Ac-GVNFGVVLFRGELAALKAKLAALKAY-NH2 (N-terminus assumed) [AY-VE-dN]
trypsin
  half-life at 150 μM: 6.3 ± 0.4 min

## insulin: Recombinant human insulin
Healthy ddy mice
  Time of peak of hypoglycemic effect after administration: 1 h
